Entries after “also recorded” stand apart in the source; their conditions may differ. Where two headings read alike, the source gives them in different places. acyl = not defined here

The test system of one series is C5a. In words: Effect of prednisone on SR3–C5a interaction by CD. The note with it: 0.5 μM PDN, 0.35 μM SR3, 0.1 μM C5a, PBS, 25 °C; preliminary. Format: binding, human.
Series [1] deals with T1, recombinant human C5a (Homo sapiens, UniProt P01031).
T1 sequence (P01031 678-751 limits assumed): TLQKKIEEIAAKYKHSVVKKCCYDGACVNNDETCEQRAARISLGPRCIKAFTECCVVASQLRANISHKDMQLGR
As to the kind of experiment: Two-site CD study: ECL2 peptide. It is filed as binding. The procedure, abridged:
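Two-site CD: 0.1 μM recombinant human C5a was preincubated with 0.5 μM NT-peptide, then titrated with 0–1 μM ECL2 peptide. Far-UV CD was run at 25°C in 1× PBS (pH ∼ 7.4), with at least three scans (1 s time constant, 1 nm step). Each sample was prepared and read separately, and the signal of the corresponding free peptides was subtracted.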

The conditions of series [2]: up to 100 μM, in solution; ref not given ("has been reported"); cited from earlier work.
Series [3] has as its target T1, recombinant human C5a. In words: Two-site fluorescence study: ECL2 peptide. It is filed as binding. The note with it: 0.5–1 μM SR1. The procedure, abridged:
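Two-site fluorescence: 0.1 μM C5a was preincubated with 0.5 μM NT-peptide and titrated with 0–1 μM ECL2 peptide. Readings were taken in 1× PBS (pH ∼ 7.4) at 25°C, with excitation at 278–280 nm, emission at 290–450 nm and 5 nm slits. Three scans were averaged and the free-peptide signal was subtracted.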

Series [4] deals with T1, recombinant human C5a. In words: CD titration of NT-peptides against recombinant human C5a. It is filed as binding. Put shortly: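 Far-UV CD at 25°C in filtered, degassed 1× PBS (pH ∼ 7.4). Recombinant human C5a was held at 0.1 μM and NT-peptides (native Met1-Lys28 sequence or mutants) at 0–1 μM. Samples were incubated ≥1 h at 4°C, each prepared and read separately, with at least three scans (1 s time constant, 1 nm step). Free-peptide signal was subtracted, and data were converted to mean residue ellipticity, normalized and fitted by nonlinear regression for affinity.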

A short description of series [5]: Conformational analysis of free peptides by CD. It is filed as physicochemical. The following applies: 1 μM, PBS pH ∼7.4, 25 °C; compared with SR3.
The nature of series [6]: Intrinsic tyrosine fluorescence of free peptides. Format: physicochemical. The following applies: at the working concentrations, 1× PBS pH ∼ 7.4, 25 °C.
Series [7] has as its target T2, recombinant human C5a (human, UniProt P01031 678-751).
T2 sequence (looked up): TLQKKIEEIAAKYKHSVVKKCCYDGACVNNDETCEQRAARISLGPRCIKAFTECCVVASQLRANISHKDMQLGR
In words: circular dichroism titration + other fluorescence titration. Background: CD spectra are sensitive to the conformation of chiral molecules.

The next series concerns COVID-19. The following applies: anti-C5a antibody; cited from earlier work.
In series [8] the target is T2, recombinant human C5a. As to the kind of experiment: circular dichroism titration + other fluorescence titration. This is another data set of the same source.
The next series relates to C5aR1. The note with it: cited from earlier work.

Regarding `C[C@]12C=CC(=O)C=C1CC[C@@H]1[C@@H]2C(=O)C[C@@]2(C)[C@H]1CC[C@]2(O)C(=O)CO` [PDN, prednisone], in the series on C5a, the “response of PDN-preincubated C5a to SR3 compared to free C5a” value is “comparatively weaker response”.
For “SR1: native ECL2 sequence of C5aR1 (Tyr174-Arg198), acylated and amidated, carrying Cys188/Ser mutation (acyl-YRVVREEYFPPKVLSGVDYSHDKRR-NH2; reading uncertain)”, the “CD response, C5a preincubated with SR3, 0.5 μM SR1” value in the series with recombinant human C5a [1] (0.1 μM C5a + 0.5 μM SR3, PBS, 25 °C, 0.5 μM SR1) is “substantially enhanced the CD signal”. Also, the “CD response, C5a preincubated with SR3, 1 μM SR1 (vs 0.5 μM)” value with recombinant human C5a [1] (0.1 μM C5a + 0.5 μM SR3, PBS, 25 °C, 1 μM SR1) is given as “did not change further”. In the series with recombinant human C5a [1] (0.1 μM C5a + 0.5 μM SR4, compared to the C5a–SR3/C5a–SR5 system), the “CD response, C5a preincubated with SR4” value is “relatively strong conformational response”. In addition, the “CD signature of free ECL2 peptide” value in [2] was “twisted short-stranded β-hairpin-like conformation”. Also, in the series with recombinant human C5a [3] (0.1 μM C5a + 0.5 μM SR3 or SR5), the “fluorescence response, C5a preincubated with SR3 or SR5” value is recorded as “consistent with the observation made in the CD; also recorded: modest change in fluorescence intensity”. In addition, the “fluorescence response, C5a preincubated with SR4” value with recombinant human C5a [3] (0.1 μM C5a + 0.5 μM SR4) is “quenched appreciably”.
Consider SR4 (MASFNYTTPAYGHYAAKATLDLNTPVAK), for which, in the series with recombinant human C5a [4] (0.1 μM C5a, 0-1 μM peptide, PBS pH ∼ 7.4, 25 °C), the “change of CD signal / conformation of C5a” value is “robust conformational alteration”. The “binding affinity toward C5a in words” value with recombinant human C5a [4] (CD and fluorescence titration studies taken together (A1 and A2)) is on record as “could not be obtained reliably; also recorded: did not demonstrate a quantifiable binding affinity”. Also, in series [5], the “effect of alanine mutations on conformational ordering” value is “can potentially affect the overall conformational ordering”. Moreover, the intrinsic fluorescence result in [6] is reported as “very negligible”.
Take MDSFNYTTPDYGHYDDKDTLDLNTPVDK (peptide, UniProt P21730 1-28, looked up) [SR3, native NT-peptide of C5aR1 (Met1-Lys28)]: in the series with recombinant human C5a [7], the Kd was in the range of 126 to 193 nM.

B1: Vilobelimab: anti-C5a antibody (antibody, chains of the INN, looked up, V domains shown)
VH: QVQLQQSGPQLVRPGTSVKISCKASGYSFTTFWMDWVKQRPGQGLEWIGRIDPSDSESRLDQRFKDRATLTVDKSSSTVYMQLSSPTSEDSAVYYCARGNDGYYGFAYWGQGTLVTVSS
VL: DIVLTQSPASLAVSLGQRATISCKASQSVDYDGDSYMKWYQQKPGQPPKLLIYAASNLQSGIPARFSGSGSGTDFTLNIHPVEEEDAATYYCQQSNEDPYTFGGGTKLEIK
With B1, the “outcome in COVID-19 treatment” value with COVID-19 is “favorable outcome”.
Regarding acyl-YRVVREEYFPPKVLSGVDYSHDKRR-NH2 (peptide, UniProt P21730 174-198, looked up, reading uncertain) [SR1, ECL2 peptide of C5aR1 (Tyr174-Arg198)], in the series with recombinant human C5a [8], the binding result is “binds”.

B2: C5a: cationic proinflammatory glycoprotein, complement anaphylatoxin; ligand of C5aR1 (protein)
chain: TLQKKIEEIAAKYKHSVVKKCCYDGACVNNDETCEQRAARISLGPRCIKAFTECCVVASQLRANISHKDMQLGR
As to B2, the “potency toward C5aR1” value is reported as “nanomolar to picomolar potency” in the series with C5aR1 and “picomolar–nanomolar potency” in the series with C5aR1 (native-like conditions).
With MDSFNATTPDAGHADDKDTLDLNTPVDK (peptide, UniProt P21730 1-28, looked up) [SR5, Tyr/Ala mutant NT-peptide of C5aR1 (Met1-Lys28)], the Kd with recombinant human C5a [7] was 105 to 123 nM.

As a reminder, the Kd is the free concentration of one partner at which half of the binding sites on the other are occupied at equilibrium, for simple one-to-one binding.

Source of the values: paper PMC8427777 (ACS Omega, 2021).
